Measurements as given in publication PMC8895471 (Oncology Letters, 2022).

Assays:
Format in all cases: cell-based, human
[1] = tested on: AsPC-1 cells; test: Cytotoxicity / viability, XTT assay; settings: AsPC-1, 10, 15 or 20 µM gemcitabine, 48 h
[2] = tested on: AsPC-1 cells; test: Apoptosis assay using Annexin V/PI double staining; settings: AsPC-1, 2 µM PNA, 48 h; untreated control 7%; mean of n=3
Outline: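 AsPC-1 cells (5×10^5) were seeded in six-well plates and transfected the next day with PNAs using lipofectamine, then incubated for 48 h. Adherent and floating cells were harvested by trypsinization, washed, and resuspended in ice-cold binding buffer with FITC-Annexin V and PI. Cells were stained 15 min at room temperature in the dark and analysed by flow cytometry. Data are mean ± standard error, n=3.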

[3] = tested on: RAS protein in AsPC-1 cells; test: Western blot analysis of RAS protein; settings: AsPC-1, PNA-treated 48 h, band intensity of three blots
Outline: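 AsPC-1 cells were treated with PNAs for 48 h, then lysed 20 min on ice in RIPA buffer with protease inhibitor and cleared at 13,000 rpm, 10 min, 4 °C. 20 µg protein per lane was resolved by SDS-PAGE and transferred by semi-dry blotting. Blots were blocked 1 h in 5% milk/TBST, probed overnight with anti-Ras antibody, then with peroxidase-conjugated secondary 1 h at room temperature. GAPDH served as reference.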

[4] = tested on: mutant KRAS gene expression (mRNA) in AsPC-1 cells; test: KRAS expression profile by quantitative real-time PCR; settings: AsPC-1, 2 µM or 4 µM PNAs, 48 h, normalised to GAPDH, n=3

| Compound | cell viability (XTT) [1] | apoptosis (percentage of apoptotic cells) [2] [%] | RAS protein levels (western blot) [3] | effect on mutant KRAS gene expression (mRNA, RT-qPCR) [4] |
| --- | --- | --- | --- | --- |
| Nc1ccn([C@@H]2O[C@H](CO)[C@@H](O)C2(F)F)c(=O)n1 [Gemcitabine] | total death with no dose response | – | – | – |
| CTACGCCATCAGCTCCA-KKK [PNA1] | – | 18 | decrease in total RAS protein levels | weaker effect of PNA1 at 4 µm compared to PNA1 at 1 µM |
| CTDCGCCDTCDGCTCCD-KKK [PNA3] | – | 20 | – | dose-dependent and have a significant effect |
| CTDCpGCCDTCpDGCTCCpD [PNA14] | – | 20 | – | dose-dependent and have a significant effect |
